Converted amounts (≈) assume the structure as drawn. The source made the active and inactive calls. No cut-off for these calls is given here.
What was measured:
Helicobacter pylori [1] = experiment: Inhibition of Helicobacter pylori FabZ at 50 uM
Procedure, shortened: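 HpFabZ activity read spectrophotometrically as the A260 decrease during crotonoyl-CoA conversion to β-hydroxybutyryl-CoA. Single inhibitor level of 50 µM, compound in 1% DMSO preincubated with enzyme for 1 h before assay start.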

Helicobacter pylori [2] = experiment: Antimicrobial activity against Helicobacter pylori SS1 by standard agar dilution method; assay type: functional
Procedure, shortened: (§1)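 Inoculum: H. pylori swabbed into sterile saline to 2.0 McFarland turbidity. Plates incubated at 37 °C under microaerobic gas (85% N₂, 10% CO₂, 5% O₂), read after 3 days. Compound-free agar as control.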

Helicobacter pylori [3] = experiment: Antimicrobial activity against Helicobacter pylori ATCC 43504 by standard agar dilution method; assay type: functional; procedure, shortened: as §1
[4] = Inhibition of Helicobacter pylori FabZ
Procedure, shortened: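 Spectrophotometric HpFabZ assay following the drop in A260 as crotonoyl-CoA converts to β-hydroxybutyryl-CoA. Compounds in 1% DMSO preincubated with enzyme 1 h before starting the reaction. IC50 from logistic fit of dose-response inhibition data. Means of three determinations.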

| Structure (SMILES) | inhibition (Helicobacter pylori [1]) | MIC (Helicobacter pylori [2]) | MIC (Helicobacter pylori [3]) | IC50 [4] |
| --- | --- | --- | --- | --- |
| O=C(N/N=C/c1cc(Br)c(O)c(Br)c1O)c1ccc2ccccc2c1 | 92.6% | 50 µg/mL (≈ 108 µM) | 100 µg/mL (≈ 215 µM) |  |
| CC(C)(C)c1ccc(C(=O)N/N=C/c2cc(Br)c(O)c(Br)c2O)cc1 | 74.4% | 50 µg/mL (≈ 106 µM) | 100 µg/mL (≈ 213 µM) |  |
| O=C(N/N=C/c1cc(Br)c(O)c(Br)c1O)c1cccc(F)c1 | 23.3% |  |  |  |
| O=C(N/N=C/c1cc(Br)c(O)c(Br)c1O)c1ccc(F)cc1 | 85% |  |  | 6.43 µM |
| COCCN1C(=O)/C(=C\c2ccc(-c3ccc(Cl)c(C(=O)OC)c3)o2)S/C1=N/c1ccc(OC)cc1 | inactive |  |  |  |
| O=C(N/N=C/c1cc(Br)c(O)c(Br)c1O)c1ccc2cc(O)ccc2c1 |  | 100 µg/mL (≈ 208 µM) | 100 µg/mL (≈ 208 µM) | 8.77 µM |
| COCCN1C(=O)/C(=C\c2ccc(-c3cc(C(=O)OC)ccc3Cl)o2)S/C1=N/c1ccccc1 | inactive |  |  |  |
| COCCN1C(=O)/C(=C\c2ccc(-c3ccc(Cl)c(C(=O)OC)c3)o2)S/C1=N/c1ccccc1OC | inactive |  |  |  |
| O=C(N/N=C/c1cc(Br)c(O)c(Br)c1O)c1cccc(Br)c1 | 96% | 100 µg/mL (≈ 203 µM) | 100 µg/mL (≈ 203 µM) |  |
| COCCN1C(=O)/C(=C\c2ccc(-c3ccc(Cl)c(C(=O)OC)c3)o2)S/C1=N/c1cccc(C(F)(F)F)c1 | 19.9% |  |  |  |
| CCN(CC)CCN1C(=O)/C(=C\c2ccc(-c3ccc(Cl)c(C(=O)OC)c3)o2)S/C1=N/c1ccccc1 | inactive |  |  |  |
| CC(=O)N/N=C/c1cc(Br)c(O)c(Br)c1O | 15.2% |  |  |  |
| O=C(N/N=C/c1ccc(O)cc1O)c1cccnc1 | 25.6% |  |  |  |
| COCCN1C(=O)/C(=C\c2ccc(-c3ccc(Cl)c(C(=O)O)c3)o2)S/C1=N/c1ccc(OC)cc1 | 15.4% |  |  |  |
| O=C(N/N=C/c1cc(Br)c(O)c(Br)c1O)c1ccc(-c2ccc(O)cc2)cc1 |  | > 100 µg/mL | > 100 µg/mL | 42.7 µM |
| O=C(N/N=C/c1cc(Br)c(O)c(Br)c1O)c1cccs1 | 72% |  |  |  |
| COc1c(Br)cc(/C=N/NC(=O)c2cccnc2)c(OC)c1Br | 64.4% |  |  |  |
| O=C(N/N=C/c1cc(Br)c(O)c(Br)c1O)c1cccnc1 | 71.4% |  |  | 39.8 µM |
| O=C(N/N=C/c1cc(Br)c(O)c(Br)c1O)c1ccc(Oc2ccccc2)cc1 |  | inactive | inactive | 12.8 µM |
| COCCN1C(=O)/C(=C\c2ccc(-c3ccc(Cl)cc3)o2)S/C1=N/c1ccccc1 | inactive |  |  |  |
| COCCN1C(=O)/C(=C\c2ccc(-c3ccc(Cl)c(C(=O)OC)c3)o2)S/C1=N/c1ccccc1Br | inactive |  |  |  |
| O=C(N/N=C/c1cc(Br)c(O)c(Br)c1O)c1ccncc1 | 36.4% |  |  |  |
| O=C(N/N=C/c1cc(Br)c(O)c(Br)c1O)c1ccc2c(c1)Cc1ccccc1-2 |  | 100 µg/mL (≈ 199 µM) | 50 µg/mL (≈ 99.6 µM) | 3.75 µM |
| COCCN1C(=O)/C(=C\c2ccc(-c3ccc(Cl)c(C(=O)O)c3)o2)S/C1=N/c1ccc2ccccc2c1 | 32.2% |  |  |  |

| Structure (SMILES) | inhibition (Helicobacter pylori [1]) | MIC (Helicobacter pylori [2]) | MIC (Helicobacter pylori [3]) | IC50 [4] |
| --- | --- | --- | --- | --- |
| COCCN1C(=O)/C(=C\c2ccc(-c3ccc(Cl)c(C(=O)OC)c3)o2)S/C1=N/c1ccc(Br)cc1 | inactive |  |  |  |
| COCCN1C(=O)/C(=C\c2ccc(-c3ccc(Cl)c(C(=O)OC)c3)o2)S/C1=N/c1ccccc1F | 10% |  |  |  |
| O=C(N/N=C/c1cc(Br)c(O)c(Br)c1O)c1ccc2ccccc2c1O | 87% | 100 µg/mL (≈ 208 µM) | 100 µg/mL (≈ 208 µM) | 1.97 µM |
| COc1ccc(C(=O)N/N=C/c2cc(Br)c(O)c(Br)c2O)cc1 | 81.4% |  |  |  |
| O=C(N/N=C/c1ccc(O)cc1)c1cccnc1 | 15.1% |  |  |  |
| COCCN1C(=O)/C(=C\c2ccc(-c3ccc(Cl)c(C(=O)O)c3)o2)S/C1=N/c1ccccc1 | 63.9% |  |  |  |
| O=C(N/N=C/c1cc(Br)c(O)c(Br)c1O)c1ccc2cc(Br)ccc2c1 |  | 50 µg/mL (≈ 92.1 µM) | 100 µg/mL (≈ 184 µM) | 3.55 µM |
| COCCN1C(=O)/C(=C\c2ccc(-c3ccc(Cl)c(C(=O)OC)c3)o2)S/C1=N/c1ccc(F)cc1 | inactive |  |  |  |
| COCCN1C(=O)/C(=C\c2ccc(-c3ccc(Cl)c(C(=O)OC)c3)o2)S/C1=N/c1cccc(Br)c1 | 12% |  |  |  |
| O=C(N/N=C/c1cc(Br)c(O)c(Br)c1O)c1ccc(Cl)cc1 | 93.8% | > 100 µg/mL | > 100 µg/mL |  |
| COCCN1C(=O)/C(=C\c2ccc(-c3ccc(Cl)c(C(=O)OC)c3)o2)S/C1=N/c1cccc(OC)c1 | 12.6% |  |  |  |
| O=C(N/N=C/c1cc(Br)c(O)c(Br)c1O)c1ccc(Br)cc1 | 94.2% | 100 µg/mL (≈ 203 µM) | 100 µg/mL (≈ 203 µM) |  |
| COCCN1C(=O)/C(=C\c2ccc(-c3ccc(Cl)c(C(=O)OC)c3)o2)S/C1=N/c1ccccc1 | inactive |  |  |  |
| O=C(N/N=C/c1cc(Br)c(O)c(Br)c1O)c1ccco1 | 39.4% |  |  |  |
| COCCN1C(=O)/C(=C\c2ccc(-c3ccc(Cl)c(C(=O)OC)c3)o2)S/C1=N/c1cccc(F)c1 | inactive |  |  |  |
| O=C(Cc1ccc(O)cc1)N/N=C/c1cc(Br)c(O)c(Br)c1O | 50% |  |  |  |
| O=C(N/N=C/c1cc(Br)c(O)c(Br)c1O)c1ccccc1 | 38.8% |  |  |  |
| COCCN1C(=O)/C(=C\c2ccc(-c3ccc(Cl)c(C(=O)OC)c3)o2)S/C1=N/c1ccc(C(F)(F)F)cc1 | inactive |  |  |  |
| O=C(N/N=C/c1cc(Br)c(O)c(Br)c1O)c1cc2ccccc2cc1O |  | 100 µg/mL (≈ 208 µM) | 100 µg/mL (≈ 208 µM) | 0.86 µM |
| O=C(N/N=C/c1cc(Br)c(O)c(Br)c1O)c1cc(C(F)(F)F)cc(C(F)(F)F)c1 |  | 100 µg/mL (≈ 182 µM) | 50 µg/mL (≈ 90.9 µM) | 2.13 µM |
| COC(=O)c1cc(-c2ccc(/C=C3/S/C(=N/c4ccccc4)N(CCCN(C)C)C3=O)o2)ccc1Cl | inactive |  |  |  |
| COC(=O)c1cc(-c2ccc(/C=C3/S/C(=N/c4ccccc4)N(CCN4CCCC4)C3=O)o2)ccc1Cl | inactive |  |  |  |
| COCCN1C(=O)/C(=C\c2ccc(-c3ccc(Cl)c(C(=O)OC)c3)o2)S/C1=N/c1ccccc1C(F)(F)F | inactive |  |  |  |
| O=C(N/N=C/c1cc(Br)c(O)c(Br)c1)c1cccnc1 | 62.1% |  |  |  |

Source: ChEMBL document CHEMBL1153414, “Discovering potent inhibitors against the beta-hydroxyacyl-acyl carrier protein dehydratase (FabZ) of Helicobacter pylori: structure-based design, synthesis, bioassay, and crystal structure determination” (J Med Chem, 2009)
